Measured values published in BindingDB's records for doi:10.1021/jm990942i (University of Montpellier, 2000).

Target: Gastrin-releasing peptide receptor (Rattus norvegicus, UniProt P52500)
Experiment: In vitro binding affinity against bombesin / GRP receptors on rat pancreatic acini.
Procedure, shortened: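 Male Wistar rat dispersed pancreatic acini (about 1 mg/mL protein) incubated 60 min at 37 °C with 20 pM (3-[125I]iodotyrosyl15)GRP and varying analogue; pellet centrifuged at 10000g, washed twice, counted. Nonspecific binding with 10 μM unlabeled BN. Specific binding as %, mean ± SD of three experiments in duplicate.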

Chain of Gastrin-releasing peptide receptor (P52500 whole entry N28S): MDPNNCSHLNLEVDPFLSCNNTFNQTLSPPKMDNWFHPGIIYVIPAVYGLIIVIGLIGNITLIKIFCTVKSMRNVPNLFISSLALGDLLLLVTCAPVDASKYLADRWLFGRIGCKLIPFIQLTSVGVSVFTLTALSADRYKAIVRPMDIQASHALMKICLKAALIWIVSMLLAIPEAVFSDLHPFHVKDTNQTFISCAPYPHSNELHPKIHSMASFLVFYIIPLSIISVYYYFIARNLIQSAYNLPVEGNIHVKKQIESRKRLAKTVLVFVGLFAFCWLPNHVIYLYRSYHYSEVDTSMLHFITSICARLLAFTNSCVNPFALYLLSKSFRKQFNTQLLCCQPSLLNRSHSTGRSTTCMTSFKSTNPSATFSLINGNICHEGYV

| Ki [µM] | Compound |
| --- | --- |
| > 1 | CC(C)CC(NC(=O)C(CC(C)C)NC(=O)C(Cc1cnc[nH]1)NC(=O)Cn1c(=O)n(CCNC(=O)C(Cc2c[nH]c3ccccc23)NC(=O)C(CCC(N)=O)NC(=O)[C@H](N)Cc2ccccc2)c(=O)c2ccccc21)C(N)=O (some centres not stated) [Bombesin analogues] |
| > 1 | CC(C)CC(NC(=O)C(CC(C)C)NC(=O)C(Cc1cnc[nH]1)NC(=O)[C@H](Cc1ccccc1)N1CC[C@H](NC(=O)C(C)NC(=O)C(Cc2c[nH]c3ccccc23)NC(=O)C(CCC(N)=O)NC(=O)[C@H](N)Cc2ccccc2)C1=O)C(N)=O (some centres not stated) [Bombesin analogues] |
